Here are results for 1 molecule from ChEMBL document CHEMBL5252537, “Usnic Acid Benzylidene Analogues as Potent Mechanistic Target of Rapamycin Inhibitors for the Control of Breast Malignancies” (J Nat Prod, 2017).

The subject of data set [1] is MCF7. Description: Induction of autophagy in human MCF7 cells assessed as increase in beclin-1 level at 0.4 to 0.8 uM by Western blotting analysis. The following applies: dose 0.4-0.8 µM. In kind it is functional, cell-based. In a few lines:
(§1)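 Cells seeded at 5 × 10^5 per 100 mm dish and allowed to attach overnight. Treated with compound or DMSO for 72 h (HGF 100 ng/mL added for MDA-MB-231). Lysed in RIPA buffer with protease inhibitors. 30 μg protein run on SDS-PAGE, transferred to PVDF, blocked in 5% BSA/TBST. Primary antibodies overnight at 4 °C, HRP secondary antibodies, chemiluminescent detection.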

The subject of a further data set is MDA-MB-468. Kind of data set: Induction of autophagy in human MDA-MB-468 cells assessed as autophagic vacuoles by microscopic analysis. The data set is classed as functional, cell-based. In a few lines: (§2)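 Cells of each line treated with compound and examined by light microscopy for autophagic vacuoles, compared with control cells.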
The test system of data set [2] is MCF7. Description: Antitumor activity against human MCF7 cells xenografted in athymic nude mouse assessed as reduction in mean tumor volume at 10 mg/kg, ip measured after 75 days post inoculation (reference value: 1093 +/- 185 mm3). The following applies: time 75 day.
In a further data set the target is mTORC2 (Homo sapiens) (UniProt P42345+Q6R327+Q9BVC4+Q9BPZ7). Kind of data set: Inhibition of mTORC2 in human MDA-MB-231 cells assessed as reduction in Akt phosphorylation at Ser473 residue at 0.25 to 0.5 uM by Western blot analysis. The data set is classed as cell-based. The following applies: dose 0.25-0.5 µM. In a few lines:
as §1

Data set [3] concerns MDA-MB-231. Description: Induction of autophagy in human MDA-MB-231 cells assessed as increase in LC3 level at 0.4 to 0.8 uM by Western blotting analysis. The data set is classed as functional, cell-based. The following applies: dose 0.4-0.8 µM. In a few lines:
as §1

Data set [4] deals with Serine/threonine-protein kinase mTOR (Homo sapiens) (UniProt P42345). Kind of data set: In vivo inhibition of mTOR in human MCF7 cells xenografted in athymic nude mouse assessed as downregulation of phosphorylated 4E-BP1 level at 10 mg/kg, ip.
In data set [5] the test system is T47D. Description: Induction of autophagy in human T47D cells assessed as autophagic vacuoles by microscopic analysis. The data set is classed as functional, cell-based. In a few lines:
as §2

Data set [6] concerns T47D. Kind of data set: Antiproliferative activity against human T47D cells incubated for 72 hrs by MTT assay. In kind it is functional, cell-based. In a few lines: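 Cells seeded at 5 × 10^3/well and allowed to attach overnight, then washed with PBS. Compound diluted from 10 mM DMSO stock into medium (100 ng/mL HGF added for c-Met-expressing cells), in triplicate, 72 h at 37 °C. MTT added for 4 h, formazan dissolved in DMSO, absorbance read at 570 nm. Cell numbers taken from a standard curve; IC50 calculated.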

The subject of a further data set is BT-474. Kind of data set: Induction of autophagy in human BT-474 cells assessed as autophagic vacuoles by microscopic analysis. The data set is classed as functional, cell-based. In a few lines: as §2
Data set [7] relates to MCF7. Kind of data set: Induction of autophagy in human MCF7 cells assessed as increase in LC3 level at 0.4 to 0.8 uM by Western blotting analysis. The following applies: dose 0.4-0.8 µM. In kind it is functional, cell-based. In a few lines: as §1
Data set [8] has as its system MDA-MB-231. Description: Induction of autophagy in human MDA-MB-231 cells assessed as increase in beclin-1 level at 0.4 to 0.8 uM by Western blotting analysis. In kind it is functional, cell-based. Conditions: dose 0.4-0.8 µM. In a few lines: as §1
In data set [9] the target is Serine/threonine-protein kinase mTOR (Homo sapiens) (UniProt P42345). Description: Inhibition of mTOR in human MDA-MB-231 cells assessed as reduction in phosphorylated 4E-BP1 level at 0.25 to 0.5 uM by Western blot analysis. Conditions: dose 0.25-0.5 µM. The data set is classed as cell-based. In a few lines:
as §1

Another data set concerns MCF-10A. Kind of data set: Cytotoxicity against human MCF-10A cells at 6 times of IC50 incubated for 24 hrs by MTT assay. The data set is classed as toxicity, cell-based. In a few lines:
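MCF-10A cells seeded at 3 × 10^4/well and allowed to attach overnight. Treated with compound in serum-free medium, in triplicate, for 24 h; vehicle wells got the maximum DMSO amount. Doxorubicin (10 μM) was the positive control. MTT for 4 h, formazan dissolved in DMSO, A570 blank-subtracted. Cell numbers from a standard curve; viability expressed versus DMSO wells.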

Data set [10] is described as follows: Toxicity in athymic nude mouse xenografted with human MCF7 cells assessed as reduction in body weight at 10 mg/kg, ip measured after 75 days post inoculation. The following applies: in vivo, 1800 h.
Data set [11] in a line: Toxicity in athymic nude mouse xenografted with human MCF7 cells at 10 mg/kg, ip measured after 75 days post inoculation. The following applies: in vivo, 1800 h.

The source made the active and inactive calls. The calls are words filed in the database; no cut-off is given here.

As for `CC(=O)C1=C(O)C=C2Oc3c(C(=O)/C=C/c4ccc(OC(F)(F)F)cc4)c(O)c(C)c(O)c3[C@]2(C)C1=O`, the outcome with MCF7 [1], with MDA-MB-468, in the data set on MDA-MB-231 [3], in the data set on T47D [5], with BT-474 and with MCF7 [7] was Active. The result in the data set on MDA-MB-231 [8] was Active. For the same molecule, the Activity in the data set with MCF7 [2] is reported as 385 mm3; in the data set with MCF-10A, “Non-Toxic”; in data set [10] it was “Non-Toxic”; in data set [11], “Non-Toxic”. In addition, the inhibition entry (at mTORC2 (Homo sapiens); in [4]; in data set [9]) was “Active” throughout. Besides, the IC50 in the data set on T47D [6] worked out at 330 nM.
